# Reference: ChEMBL document CHEMBL3600298, “Antiproliferative and apoptosis-inducing activities of novel naphthalimide-cyclam conjugates through dual topoisomerase (topo) I/II inhibition” (Bioorg Med Chem, 2015)
# Activity calls are given as the source filed them. The calls are words filed in the database; no cut-off is given here.
# Legend:
# [1] = tested on: A549; test: Cytotoxicity against human A549 cells incubated for 24 hrs by sulforhodamine B assay; type: functional, cell-based; conditions: A549, 24 h
# [2] = tested on: HeLa; test: Cytotoxicity against human HeLa cells incubated for 24 hrs by sulforhodamine B assay; type: functional, cell-based
# [3] = tested on: HCT-116; test: Cytotoxicity against human HCT116 cells incubated for 24 hrs by sulforhodamine B assay; type: functional, cell-based; conditions: HCT-116, 24 h
# [4] = target: DNA topoisomerase 2-alpha (Homo sapiens) (UniProt P11388); test: Inhibition of human topoisomerase 2 assessed as reduction in ATP-dependent kDNA decatenation at 100 uM incubated for 30 mins by ethidium bromide staining based electrophoresis method
# [5] = species on record: Bos taurus; test: Inhibition of calf thymus topoisomerase 1 assessed as reduction in relaxation of supercoiled pBR322 DNA at 100 uM incubated for 30 mins by ethidium bromide staining based electrophoresis method
# Summary of the method: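 Calf thymus topo I (0.1 unit) incubated with 0.5 μg supercoiled pBR322 DNA and compound for 30 min at 37 °C in topo I buffer with 0.01% BSA, 20 μL total. Reaction stopped with SDS/loading dye. Samples run on 0.8% agarose in TAE, 35 min at 120 V, then stained with ethidium bromide and imaged under UV.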
# [6] = tested on: HeLa; test: Induction of apoptosis in human HeLa cells assessed as early apoptotic cells level at 10 uM incubated for 24 hrs by annexin V-FITC and propidium iodide staining based flow cytometry (reference value: 0.72%); type: functional
# Summary of the method: (§1)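 HeLa cells seeded at 1 × 10^6 per well and exposed to compound at 10 μM for 24 h. Cells then treated with cold PBS and resuspended in binding buffer. Annexin V-FITC added, followed by 15 min at 4 °C in the dark. Apoptotic cells quantified by annexin V/PI double staining.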
# [7] = tested on: HeLa; test: Induction of apoptosis in human HeLa cells assessed as late apoptotic cells level at 10 uM incubated for 24 hrs by annexin V-FITC and propidium iodide staining based flow cytometry (reference value: 1.81%); type: functional; summary of the method: as §1
# [8] = tested on: HeLa; test: Induction of apoptosis in human HeLa cells at 10 uM incubated for 24 hrs by annexin V-FITC and propidium iodide staining based flow cytometry; type: functional; summary of the method: as §1
# [9] = tested on: Calf thymus DNA; test: Binding affinity to calf thymus DNA assessed as induction of conformational changes at 20 uM by CD spectroscopy; type: nucleic-acid assay; conditions: Bos taurus
# Summary of the method: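 ct-DNA in 20 mM Tris–HCl pH 7.4, concentration set from molar absorption coefficient 6600 M−1 cm−1, A260/A280 above 1.8; 100 μM DNA with 20 μM compound for 2 h at 25 °C; CD spectra recorded 200–400 nm in 1 cm quartz cell.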
# [10] = species on record: Bos taurus; test: Inhibition of calf thymus topoisomerase 1 assessed as reduction in relaxation of supercoiled pBR322 DNA at 200 uM incubated for 30 mins by ethidium bromide staining based electrophoresis method
# Summary of the method: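 Calf thymus topo I, 0.1 units, with 0.5 µg supercoiled pBR322 DNA and compound in topo I buffer with 0.01% BSA, 20 µL total. Incubated 30 min at 37 °C. Reaction stopped with 10% SDS plus loading dye. Run on 0.8% agarose gel in TAE, 35 min at 120 V. Gel stained with ethidium bromide and imaged under UV.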
# Chain of DNA topoisomerase 2-alpha (Homo sapiens) (P11388 whole entry): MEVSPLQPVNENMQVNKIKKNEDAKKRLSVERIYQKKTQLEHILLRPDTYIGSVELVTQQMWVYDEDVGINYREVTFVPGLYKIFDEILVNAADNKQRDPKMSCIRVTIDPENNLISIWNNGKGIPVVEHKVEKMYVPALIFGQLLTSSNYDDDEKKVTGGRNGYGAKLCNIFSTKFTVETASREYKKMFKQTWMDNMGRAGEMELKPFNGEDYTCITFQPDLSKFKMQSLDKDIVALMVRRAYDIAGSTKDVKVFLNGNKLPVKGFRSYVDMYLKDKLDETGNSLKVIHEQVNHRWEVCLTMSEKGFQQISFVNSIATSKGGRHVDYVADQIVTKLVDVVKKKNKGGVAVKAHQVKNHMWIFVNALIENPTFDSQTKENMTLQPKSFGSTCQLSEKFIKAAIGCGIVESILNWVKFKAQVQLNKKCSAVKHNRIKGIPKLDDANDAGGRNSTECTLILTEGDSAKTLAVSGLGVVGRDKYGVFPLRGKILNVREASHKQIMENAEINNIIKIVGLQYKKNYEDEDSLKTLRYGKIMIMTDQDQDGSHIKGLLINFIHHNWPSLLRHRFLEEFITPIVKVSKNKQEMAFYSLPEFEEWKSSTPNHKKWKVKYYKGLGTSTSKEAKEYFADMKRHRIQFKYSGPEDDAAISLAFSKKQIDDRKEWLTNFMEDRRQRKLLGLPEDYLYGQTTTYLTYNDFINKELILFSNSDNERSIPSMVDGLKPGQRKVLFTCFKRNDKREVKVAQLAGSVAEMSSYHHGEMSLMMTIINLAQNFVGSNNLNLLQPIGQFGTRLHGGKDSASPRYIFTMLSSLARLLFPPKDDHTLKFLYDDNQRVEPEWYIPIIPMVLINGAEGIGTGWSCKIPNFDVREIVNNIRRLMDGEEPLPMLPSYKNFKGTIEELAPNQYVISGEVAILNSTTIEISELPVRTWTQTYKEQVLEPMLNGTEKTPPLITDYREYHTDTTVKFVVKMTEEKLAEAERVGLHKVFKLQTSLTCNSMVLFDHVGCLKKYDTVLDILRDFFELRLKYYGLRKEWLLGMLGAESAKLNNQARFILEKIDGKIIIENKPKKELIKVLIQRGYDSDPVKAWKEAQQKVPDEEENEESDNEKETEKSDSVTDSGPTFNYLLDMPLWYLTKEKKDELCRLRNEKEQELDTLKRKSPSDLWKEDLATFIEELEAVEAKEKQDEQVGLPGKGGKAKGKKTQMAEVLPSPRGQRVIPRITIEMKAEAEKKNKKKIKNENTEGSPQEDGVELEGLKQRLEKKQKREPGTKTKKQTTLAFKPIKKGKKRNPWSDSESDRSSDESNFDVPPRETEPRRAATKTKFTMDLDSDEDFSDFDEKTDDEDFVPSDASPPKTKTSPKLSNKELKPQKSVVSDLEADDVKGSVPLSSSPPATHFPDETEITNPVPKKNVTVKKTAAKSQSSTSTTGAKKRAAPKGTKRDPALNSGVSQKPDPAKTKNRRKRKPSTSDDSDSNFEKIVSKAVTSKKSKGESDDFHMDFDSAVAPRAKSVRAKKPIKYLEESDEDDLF
Compound,IC50 [1] [µM],IC50 [2] [µM],IC50 [3] [µM],inhibition [4],inhibition [5],Activity [6] [%],Activity [7] [%],Activity [8] [%],Activity [9],inhibition [10]
CCCCCCCCCCCCNc1ccc2c3c(cccc13)C(=O)N(CCCN1CCCNCCNCCCNCC1)C2=O,15.8,9.36,13,Active,Active,59.52,32.47,>90,,
CCCCCCCCNc1ccc2c3c(cccc13)C(=O)N(CCCN1CCCNCCNCCCNCC1)C2=O,11.6,8.4,8.07,Active,Active,1.49,98.46,>90,Active,
CC[C@@]1(O)C(=O)OCc2c1cc1n(c2=O)Cc2cc3ccccc3nc2-1,,,,,,,,,,Active
CCCCCCCCN1C(=O)c2cccc3c(NCCN4CCCNCCNCCCNCC4)ccc(c23)C1=O,15.8,10.1,16.7,Active,Active,39.47,60.48,>90,,
CN1C(=O)c2cccc3c(NCCN4CCCNCCNCCCNCC4)ccc(c23)C1=O,34.3,13.8,34.1,,,,,,,
CNc1ccc2c3c(cccc13)C(=O)N(CCCN1CCCNCCNCCCNCC1)C2=O,> 50,> 50,> 50,,,,,,,
C1CNCCNCCCNCCNC1,> 50,> 50,> 50,,,,,,,
CCCCCCCCCCCCN1C(=O)c2cccc3c(NCCN4CCCNCCNCCCNCC4)ccc(c23)C1=O,18.4,11.8,18.2,Active,Active,86.4,13.54,>90,,
CCCCN1C(=O)c2cccc3c(NCCN4CCCNCCNCCCNCC4)ccc(c23)C1=O,38.9,19.2,29.2,,,,,,,
COc1cccc2c1C(=O)c1c(O)c3c(c(O)c1C2=O)C[C@@](O)(C(=O)CO)C[C@@H]3O[C@H]1C[C@H](N)[C@H](O)[C@H](C)O1,,,,Active,,,,,,
CCCCNc1ccc2c3c(cccc13)C(=O)N(CCCN1CCCNCCNCCCNCC1)C2=O,> 50,> 50,> 50,,,,,,,
CN(C)CCN1C(=O)c2cccc3cc(N)cc(c23)C1=O [AMONAFIDE],,9.52,,Active,Active,,,,,
